Results as given in ChEMBL document CHEMBL3098046, “Fragment-based discovery of 6-azaindazoles as inhibitors of bacterial DNA ligase” (ACS Med Chem Lett, 2013).
Values after ≈ are worked out from the molar mass of the structure shown. Blank lines part the entries; values can stand above or below the molecule they belong to.

Key:
Pseudomonas aeruginosa [1] = assay: Antibacterial activity against Pseudomonas aeruginosa PAO322 after 18 to 24 hrs by broth microdilution method; format: functional
Klebsiella pneumoniae [2] = assay: Antibacterial activity against TolC deficient Klebsiella pneumoniae 1161486a after 18 to 24 hrs by broth microdilution method; format: functional
Escherichia coli [3] = assay: Antibacterial activity against TolC deficient Escherichia coli 7623 after 18 to 24 hrs by broth microdilution method; format: functional
Haemophilus influenzae [4] = assay: Antibacterial activity against AcrB deficient Haemophilus influenzae H128 after 18 to 24 hrs by broth microdilution method; format: functional
Acinetobacter baumannii [5] = assay: Antibacterial activity against Acinetobacter baumannii BM4454 after 18 to 24 hrs by broth microdilution method; format: functional
Pseudomonas aeruginosa [6] = assay: Antibacterial activity against Pseudomonas aeruginosa PAO(MV) after 18 to 24 hrs by broth microdilution method; format: functional
Klebsiella pneumoniae [7] = assay: Antibacterial activity against Klebsiella pneumoniae 1161486 after 18 to 24 hrs by broth microdilution method; format: functional
Escherichia coli [8] = assay: Antibacterial activity against Escherichia coli 7623 after 18 to 24 hrs by broth microdilution method; format: functional
Haemophilus influenzae [9] = assay: Antibacterial activity against Haemophilus influenzae H128 after 18 to 24 hrs by broth microdilution method; format: functional
Streptococcus pyogenes = assay: Antibacterial activity against Streptococcus pyogenes 1307006P after 18 to 24 hrs by broth microdilution method; format: functional
Streptococcus pneumoniae = assay: Antibacterial activity against Streptococcus pneumoniae 1629 after 18 to 24 hrs by broth microdilution method; format: functional
Staphylococcus aureus [10] = assay: Antibacterial activity against Staphylococcus aureus Oxford after 18 to 24 hrs by broth microdilution method; format: functional
DNA ligase [11] = target: T1, DNA ligase (Staphylococcus aureus, UniProt Q9AIU7); assay: Binding affinity to C-terminal 6xHis-tagged Staphylococcus aureus DNA ligase (1 to 312) expressed in Escherichia coli BL21 (DE3) by ITC assay
DNA ligase [12] = target: T1, DNA ligase; assay: Inhibition of C-terminal 6xHis-tagged full length recombinant Staphylococcus aureus DNA ligase (1 to 312) expressed in Escherichia coli BL21 (DE3) using oligonucleotide as substrate after 10 mins by TR-FRET assay
[13] = Solubility of the compound; format: physicochemical
L5178Y = assay: Cytotoxicity against TK +/- expressing mouse L5178Y cells; format: cell-based
Summary of the method: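 Mouse lymphoma cell line (described as lung lymphoma) used for general cytotoxicity, tested up to a highest concentration of 100 μM.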

[14] = Inhibition of Escherichia coli LigA
Escherichia coli [15] = assay: Antibacterial activity against TolC deficient Escherichia coli TOP10 expressing LigA R518H mutant by broth microdilution method; format: functional
Escherichia coli [16] = assay: Antibacterial activity against TolC deficient Escherichia coli TOP10 expressing LigA R150S mutant by broth microdilution method; format: functional
Escherichia coli [17] = assay: Antibacterial activity against TolC deficient Escherichia coli TOP10 expressing LigA G180E mutant by broth microdilution method; format: functional
Escherichia coli [18] = assay: Antibacterial activity against TolC deficient Escherichia coli TOP10 by broth microdilution method; format: functional
Staphylococcus aureus [19] = assay: Antibacterial activity against Staphylococcus aureus RN4220 expressing pYH4-YerG/LigA by broth microdilution method in presence of anhydrotetracycline; format: functional
Staphylococcus aureus [20] = assay: Antibacterial activity against Staphylococcus aureus RN4220 expressing pYH4-YerG/LigA by broth microdilution method in absence of anhydrotetracycline; format: functional
Staphylococcus aureus [21] = assay: Antibacterial activity against Staphylococcus aureus RN4220 expressing pYH4 by broth microdilution method in presence of anhydrotetracycline; format: functional
Staphylococcus aureus [22] = assay: Antibacterial activity against Staphylococcus aureus RN4220 expressing pYH4 by broth microdilution method in absence of anhydrotetracycline; format: functional
Acinetobacter baumannii [23] = assay: Antibacterial activity against Acinetobacter baumannii BM4652 expressing efflux transporter mutant after 18 to 24 hrs by broth microdilution method

MIC (Pseudomonas aeruginosa [1]): 64 µg/mL (≈ 181 µM)
MIC (Klebsiella pneumoniae [2]): 8 µg/mL (≈ 22.6 µM)
MIC (Escherichia coli [3]): 8 µg/mL (≈ 22.6 µM)
MIC (Haemophilus influenzae [4]): 2 µg/mL (≈ 5.66 µM)
MIC (Acinetobacter baumannii [5]): > 128 µg/mL
MIC (Pseudomonas aeruginosa [6]): > 128 µg/mL
MIC (Klebsiella pneumoniae [7]): > 128 µg/mL
MIC (Escherichia coli [8]): > 128 µg/mL
MIC (Haemophilus influenzae [9]): 16 µg/mL (≈ 45.3 µM)
MIC (Streptococcus pyogenes): 8 µg/mL (≈ 22.6 µM)
MIC (Streptococcus pneumoniae): 2 µg/mL (≈ 5.66 µM)
MIC (Staphylococcus aureus [10]): 8 µg/mL (≈ 22.6 µM)
Structure (SMILES): Nc1nc(OCC2CCC2)nc2c1ncn2[C@@H]1O[C@H](CF)[C@@H](O)[C@H]1O

Kd (DNA ligase [11]): 38 µM
Structure (SMILES): Clc1cncc(-c2nnc[nH]2)n1

Kd (DNA ligase [11]): 10 µM
IC50 (DNA ligase [12]): 17 µM
Structure (SMILES): Clc1cccc(-c2nc[nH]n2)n1

IC50 (DNA ligase [12]): 300 µM
Structure (SMILES): c1ccc(-c2nnc[nH]2)nc1

IC50 (DNA ligase [12]): 130 µM
Structure (SMILES): COc1cccc(-c2nnc[nH]2)n1

IC50 (DNA ligase [12]): 140 µM
Structure (SMILES): Cc1cccc(-c2nnc[nH]2)n1

IC50 (DNA ligase [12]): 53 µM
Structure (SMILES): c1cc(-c2nnc[nH]2)nc(C2CCC2)c1

IC50 (DNA ligase [12]): 21 µM
Structure (SMILES): CC(F)(F)c1cccc(-c2nnc[nH]2)n1

IC50 (DNA ligase [12]): 16 µM
Structure (SMILES): FC(F)(F)c1cccc(-c2nc[nH]n2)n1

IC50 (DNA ligase [12]): 0.22 µM
solubility [13]: 12 µg/mL (≈ 45.4 µM)
Structure (SMILES): FC(F)(F)c1cccc(-c2n[nH]c3cnccc23)n1

Structure (SMILES): OCCNc1cc(-c2n[nH]c3cnccc23)nc(C(F)(F)F)c1
IC50 (L5178Y): 16 µg/mL (≈ 49.5 µM)
MIC (Pseudomonas aeruginosa [1]): > 128 µg/mL
MIC (Klebsiella pneumoniae [2]): > 128 µg/mL
MIC (Escherichia coli [3]): 128 µg/mL (≈ 396 µM)
MIC (Haemophilus influenzae [4]): 8 µg/mL (≈ 24.7 µM)
MIC (Acinetobacter baumannii [5]): > 128 µg/mL
MIC (Pseudomonas aeruginosa [6]): > 128 µg/mL
MIC (Klebsiella pneumoniae [7]): > 128 µg/mL
MIC (Escherichia coli [8]): > 128 µg/mL
MIC (Haemophilus influenzae [9]): 128 µg/mL (≈ 396 µM)
MIC (Streptococcus pyogenes): 128 µg/mL (≈ 396 µM)
MIC (Streptococcus pneumoniae): 64 µg/mL (≈ 198 µM)
MIC (Staphylococcus aureus [10]): 8 µg/mL (≈ 24.7 µM)
IC50 (DNA ligase [12]): 0.23 µM
solubility [13]: 113 µg/mL (≈ 350 µM)

Structure (SMILES): OCCNc1cc(C(F)(F)F)nc(-c2n[nH]c3cnccc23)n1
IC50 [14]: 0.097 µM
MIC (Escherichia coli [15]): 64 µg/mL (≈ 197 µM)
MIC (Escherichia coli [16]): 64 µg/mL (≈ 197 µM)
MIC (Escherichia coli [17]): 64 µg/mL (≈ 197 µM)
MIC (Escherichia coli [18]): 8 µg/mL (≈ 24.7 µM)
MIC (Staphylococcus aureus [19]): 128 µg/mL
MIC (Staphylococcus aureus [20]): 16 µg/mL (≈ 49.3 µM)
MIC (Staphylococcus aureus [21]): 8 µg/mL
MIC (Staphylococcus aureus [22]): 8 µg/mL (≈ 24.7 µM)
IC50 (L5178Y): > 36 µg/mL
MIC (Pseudomonas aeruginosa [1]): 32 µg/mL (≈ 98.7 µM)
MIC (Klebsiella pneumoniae [2]): 32 µg/mL (≈ 98.7 µM)
MIC (Escherichia coli [3]): 16 µg/mL (≈ 49.3 µM)
MIC (Haemophilus influenzae [4]): 1 µg/mL (≈ 3.08 µM)
MIC (Acinetobacter baumannii [5]): > 128 µg/mL
MIC (Pseudomonas aeruginosa [6]): > 128 µg/mL
MIC (Klebsiella pneumoniae [7]): > 128 µg/mL
MIC (Escherichia coli [8]): > 128 µg/mL
MIC (Haemophilus influenzae [9]): 16 µg/mL (≈ 49.3 µM)
MIC (Streptococcus pyogenes): 8 µg/mL (≈ 24.7 µM)
MIC (Streptococcus pneumoniae): 2 µg/mL (≈ 6.17 µM)
MIC (Staphylococcus aureus [10]): 4 µg/mL (≈ 12.3 µM)
Kd (DNA ligase [11]): 0.025 µM
IC50 (DNA ligase [12]): 0.015 µM
MIC (Acinetobacter baumannii [23]): 32 µg/mL (≈ 98.7 µM)
